# Laboratory results published in ChEMBL document CHEMBL4219056 (Bioorg Med Chem, 2018).
# The source made the active and inactive calls. The calls are words filed in the database; no cut-off is given here.
# How the values were obtained:
# [1] = Lipophilicity, log D of the compound at 100 uM at pH 7.4 after 24 hrs by HPLC method; type: physicochemical; details: buffer
# In short: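 Shake-flask method: 10 mM DMSO stock was added to equal volumes of 0.01 M phosphate buffer pH 7.4 and 1-octanol, giving 100 µM final. Vials were shaken 24 h at 700 rpm, then left 1 h to separate. The octanol phase was diluted ×10 and both phases were run on HPLC. Injections were in duplicate; three independent experiments were run.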
# [2] = system: Mus musculus; experiment: Antidiabetic activity in ICR mouse assessed as reduction in blood glucose AUC (0 to 120 mins) at 40 mg/kg, po dosed 30 minutes prior to glucose challenge by OGTT relative to control; type: functional
# In short: (§1)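 Fasting male ICR mice (10 weeks, 18-22 g) got a single oral dose in 0.5% carboxymethyl cellulose. Oral glucose (30% solution, 3 g/kg) followed 30 min later. Blood glucose was sampled at -30, 0, 15, 30, 60 and 120 min.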
# [3] = molecular target: Free fatty acid receptor 1 (Homo sapiens, UniProt O14842); experiment: Agonist activity at human FFA1 expressed in CHO cells assessed as increase in intracellular Ca2+ flux by Fluo-4 dye based FLIPR assay; type: functional, cell-based
# In short: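 Stable human FFA1 CHO cells were seeded at 15 K cells/well and held 16 h at 37 °C in 5% CO2, then washed with HBSS. Ca2+ flux was read after graded compound addition. Response was scaled between vehicle and 10 µM γ-linolenic acid. EC50 is the mean of three independent determinations.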
# [4] = AUC (0 to 24 hrs) in fasted Sprague-Dawley rat at 3 mg/kg, po administered as single dose by LC-PDA-MS/MS analysis; type: ADME, organism-based; parameters: dose 3 mg/kg, time < 24 hr, route oral; details: in vivo
# In short: (§2)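 Male SD rats (8 weeks, 180-200 g) were fasted 12 h and dosed once orally at 3 mg/kg, suspended in 0.5% methylcellulose, n = 4 per group. Tail-vein blood was drawn at 5, 15, 30 and 45 min and at 1, 2, 4, 6, 8, 12, 18 and 24 h. Plasma was stored at -20 °C. Methanol precipitation with internal standard preceded LC-PDA-MS/MS. Values are mean ± SD.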
# [5] = system: Mus musculus; experiment: Antidiabetic activity in ICR mouse assessed as reduction in blood glucose AUC (0 to 120 mins) at 20 mg/kg, po dosed 30 minutes prior to glucose challenge by OGTT relative to control; type: functional; parameters: scale not given: the % may be the effect or the level left; in short: as §1
# [6] = Cmax in fasted Sprague-Dawley rat at 3 mg/kg, po administered as single dose by LC-PDA-MS/MS analysis; type: ADME, organism-based; parameters: dose 3 mg/kg, route oral; details: in vivo; in short: as §2
# [7] = Plasma clearance in fasted Sprague-Dawley rat at 3 mg/kg, po administered as single dose measured up to 24 hrs by LC-PDA-MS/MS analysis; type: ADME, organism-based; in short: as §2
# [8] = Half life in fasted Sprague-Dawley rat at 3 mg/kg, po administered as single dose by LC-PDA-MS/MS analysis; type: ADME, organism-based; details: in vivo; in short: as §2
# Sequence of Free fatty acid receptor 1 (O14842 whole entry): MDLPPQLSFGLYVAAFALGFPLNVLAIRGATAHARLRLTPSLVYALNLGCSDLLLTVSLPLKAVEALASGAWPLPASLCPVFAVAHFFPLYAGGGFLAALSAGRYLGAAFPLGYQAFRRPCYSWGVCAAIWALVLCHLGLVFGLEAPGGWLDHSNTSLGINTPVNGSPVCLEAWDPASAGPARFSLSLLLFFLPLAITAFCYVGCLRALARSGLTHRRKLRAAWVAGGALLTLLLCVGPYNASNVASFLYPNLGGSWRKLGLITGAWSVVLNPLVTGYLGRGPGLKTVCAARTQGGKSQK
"logD at 24 h, 100 µM [1]",EC50 [3] [nM],SMILES,Activity [2],also measured
1.57,27.5,Cc1noc(C)c1-c1cccc(COc2ccc3c(c2)OCC3CC(=O)O)c1 (stereo unspecified),Active,–
2.07,53.7,Cc1ccc(-c2c(C)noc2C)cc1COc1ccc2c(c1)OCC2CC(=O)O (stereo unspecified),–,–
–,–,Cc1noc(C)c1-c1cccc(COc2ccc(CCC(=O)O)cc2)c1,–,Activity ([2]; tested as the 2H-labelled form): Active
2.13,39.7,Cc1noc(C)c1-c1ccc(Cl)c(COc2ccc3c(c2)OCC3CC(=O)O)c1 (stereo unspecified),Active,–
–,157,Cc1ccsc1-c1cccc(COc2ccc3c(c2)OCC3CC(=O)O)c1 (stereo unspecified),–,–
1.96,18.6,Cc1noc(C)c1-c1cc(COc2ccc3c(c2)OCC3CC(=O)O)ccc1Cl (stereo unspecified),Active,–
–,104,Cc1nn(C)c(C)c1-c1cccc(COc2ccc3c(c2)OCC3CC(=O)O)c1 (stereo unspecified),–,–
–,–,Cc1cc(OCCCS(C)(=O)=O)cc(C)c1-c1cccc(COc2ccc3c(c2)OC[C@H]3CC(=O)O)c1,–,AUC(0-t) at 24 h [4]: 79.5 µg·h/mL; Activity [5]: 37.5%; Cmax [6]: 6460 ng/mL; CL/F [7]: 0.618 mL/min/kg; half-life [8]: 4.29 h
1.83,38.4,[2H]C([2H])(Cc1ccc(OCc2cccc(-c3c(C)noc3C)c2)cc1)C(=O)O,–,–
1.93,7.9,Cc1noc(C)c1-c1cc(COc2ccc3c(c2)OC[C@H]3CC(=O)O)ccc1Cl,26.2%,AUC(0-t) at 24 h [4]: 142 µg·h/mL; Cmax [6]: 14100 ng/mL; CL/F [7]: 0.308 mL/min/kg; half-life [8]: 4.65 h
–,45.7,[2H]C([2H])(Cc1ccc(OCc2cccc(-c3c(C)noc3C)c2)cc1F)C(=O)O,–,–
3.95,53.6,Cc1ccc(C)n1-c1cccc(COc2ccc3c(c2)OCC3CC(=O)O)c1 (stereo unspecified),–,–
